# Sampled rows, rich in hits. Any-hit rate of the full collection: about 2.1%.
# FID counter: fluorescent intercalator displacement, NS3 helicase counter-screen. DNA fluorescent intercalator displacement, fluorescence. inhibition, % at 7.9 µM. hit rate 0.17% among 290,000. AID 1845; in the data active = inhibition above about 37%;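 also: 0% = vehicle and 100% = reference compound; higher means more ethidium bromide displaced from hairpin DNA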
# UBC9 SUMO inh: inhibitors of human SUMOylation (UBC9); HTRF SUMOylation assay, SAE1/SAE2 + UBC9, in vitro; hit rate 0.36% among 290,000; inhibition, % at 35 µM; AID 2006; P63279; in the data active = inhibition above about 50%, passing the limit was not always enough
# Target sequence (P63279 whole entry, looked up): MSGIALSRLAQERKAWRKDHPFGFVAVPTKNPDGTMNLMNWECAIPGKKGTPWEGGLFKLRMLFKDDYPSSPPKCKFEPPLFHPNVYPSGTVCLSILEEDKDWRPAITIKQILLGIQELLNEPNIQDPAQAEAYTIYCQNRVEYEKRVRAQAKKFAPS
# NS3 helicase inh: inhibitors of Hepatitis C virus NS3 helicase; NS3 helicase DNA unwinding, Cy5 molecular beacon fluorescence; inhibition, % at 10.9 µM; hit rate 0.56% among 290,000;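 active = inhibition above the mean of all tested compounds plus 3 SD, set per campaign, cut at about 35% in these data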;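 also: 0% = DMSO wells and 100% = thioflavine S control wells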
#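 Assay system – hepatitis C virus NS3 helicase domain fragment enzyme · Buffer or medium – MOPS pH 6.5, MgCl2, DTT, Tween20, BSA · Reagent – Cy5/quencher beacon DNA duplex and ATP to start · Compound – single 10.9 µM dose · Timing – 1 h at 25 °C · Technique – Cy5 beacon fluorescence read at start and 1 h · Measure – % inhibition of unwinding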
# IMP-1 inh-1: blocks Pseudomonas aeruginosa IMP-1 metallo-beta-lactamase; hit rate 0.45% among 290,000; AID 1556; purified IMP-1, nitrocefin hydrolysis, epi-absorbance fluorescence; inhibition, % at 5.6 µM;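 active = inhibition above the mean plus 3 SD of all compounds in the same screening run, cut at about 4.5% in these data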;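 also: 0% = IMP-1 with DMSO and 100% = DMSO wells lacking enzyme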
#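 Assay system: purified IMP-1; Quantity: IMP-1 0.2 nM before substrate addition; Medium: HEPES buffer pH 7.1 with ZnSO4 and Brij 35; Incubation: 15 min enzyme–compound preincubation, then 25 min nitrocefin reaction, 25 °C; Signal: fluorescence quenching readout, ex 480/em 530 nm; Controls: DMSO with and without IMP-1; Repeats: singlicate testing.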
# VIM-2 inhibitor: inhibitors of Pseudomonas aeruginosa VIM-2 metallo-beta-lactamase; inhibition, % at 5.6 µM; purified VIM-2, nitrocefin hydrolysis, epi-absorbance fluorescence; AID 1527; hit rate 0.89% among 290,000;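 active = inhibition above the mean of all tested compounds plus 3 SD, cutoff set per screening run, cut at about 7.5% in these data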;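 also: red hydrolysis product quenches plate fluorescence so inhibitors raise well fluorescence; 0% = enzyme with DMSO and 100% = DMSO without enzyme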
# IMP-1 inh-2: IMP-1 inhibition, counter-screen for VIM-2 inhibitors; shares compounds with VIM-2 inhibitor; purified IMP-1, nitrocefin hydrolysis, epi-absorbance fluorescence; inhibition, % at 5.6 µM; 1,300 tested, under 10 active; AID 1856; call rule not given here;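 also: 0% = enzyme with vehicle and 100% = vehicle without enzyme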
# VIM-2 FRET inh: inhibits VIM-2 in FRET assay to exclude epi-absorbance artifacts | hit rate 23% among 1,300 | shares compounds with VIM-2 inhibitor | inhibition, % at 5.6 µM | purified VIM-2, CCF2 FRET substrate hydrolysis;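 active = inhibition above the mean of all tested compounds plus 3 SD, cut at about 19% in these data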;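 also: 0% = VIM-2 plus DMSO and 100% = no enzyme wells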
# TEM-1 counter: selectivity counter-screen for VIM-2 inhibitors: E. coli TEM-1 inhibitors. shares compounds with VIM-2 inhibitor. Purified TEM-1, nitrocefin hydrolysis, epi-absorbance fluorescence. inhibition, % at 5.6 µM. hit rate 3% among 1,300;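 active = inhibition above that campaign's mean inhibition plus 3 SD, cut at about 0.46% in these data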;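 also: 0% = TEM-1 with DMSO and 100% = TEM-1 with 100 µM potassium clavulanate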
# Target sequence (P62593 whole entry, looked up): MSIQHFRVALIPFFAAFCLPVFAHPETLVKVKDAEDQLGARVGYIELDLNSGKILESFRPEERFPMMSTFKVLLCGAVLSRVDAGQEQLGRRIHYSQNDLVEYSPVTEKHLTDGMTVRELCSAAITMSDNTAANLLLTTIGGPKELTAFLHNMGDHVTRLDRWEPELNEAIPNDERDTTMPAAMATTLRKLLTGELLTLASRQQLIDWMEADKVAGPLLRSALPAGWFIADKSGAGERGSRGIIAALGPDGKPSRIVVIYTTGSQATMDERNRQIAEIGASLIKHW
# VIM-2 inh conf: confirmation of P. aeruginosa VIM-2 metallo-beta-lactamase inhibitors; shares compounds with VIM-2 inhibitor; purified VIM-2, nitrocefin hydrolysis, epi-absorbance; inhibition, % at 5.6 µM; hit rate 96% among 1,300; AID 2187;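 active = inhibition of the VIM-2 beta-lactamase enzyme above about 11% from the earlier first-round screen, limit read from the data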;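 also: 0% = VIM-2 with DMSO and 100% = buffer wells without enzyme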
# * marks the source's active call; other numbers are inactive results; x = not tested or not shown.
SMILES,FID counter,UBC9 SUMO inh,NS3 helicase inh,IMP-1 inh-1,VIM-2 inhibitor,IMP-1 inh-2,VIM-2 FRET inh,TEM-1 counter,VIM-2 inh conf
CCc1ccc2nc(N3C(=O)c4oc5ccccc5c(=O)c4C3c3ccc(OC)c(OC)c3)sc2c1 (stereo not given),-9.0,47.8,12.0,-1.9,-2.4,x,x,x,x
O=c1cc(-c2ccncc2)oc2c1ccc1ccccc12,-22.2,26.3,4.5,-3.9,16.8*,-2.8,-1.4,-3.5,23.4*
C=CCOc1ccc2ccccc2c1CNn1c(C)n[nH]c1=S,-29.0,-12.4,-9.9,-1.6,16.8*,-4.1,32.6*,-5.8,20.0*
CCN1CCN(CC(=O)N/N=C/c2ccc(F)cc2F)CC1,6.0,17.1,-0.1,-1.3,-4.5,x,x,x,x
CC(C)C(=O)Nc1nnc(SCC(=O)NCC2CCCO2)s1 (stereo not given),-5.2,-9.0,8.6,-1.4,0.5,x,x,x,x
Cc1c(C#N)c(=O)oc2ccc3ccccc3c12,-1.6,34.3,14.1,-2.5,31.4*,-4.0,5.4,-8.9,11.1*
O=C(NCCCN1CCOCC1)C(=O)N/N=C/c1ccccc1O,-5.6,17.0,0.8,-3.8,-5.1,x,x,x,x
O=C(CC(C(=O)O)c1cccc(Cl)c1Cl)c1ccccc1 (stereo not given),-23.2,-0.9,21.7,1.5,14.7*,-1.8,28.6*,-5.1,17.8*
CC(C)c1ccccc1NC(=O)CNCCOc1ccccc1F,5.2,6.0,-12.1,-1.1,-0.6,x,x,x,x
CCOC(CNC(=O)c1cc2c(=O)n(CC)c3ccccc3c2s1)OCC,-28.0,11.6,-3.9,-1.5,5.6,x,x,x,x
O=C(NCCN1CCOCC1)C1CCN(Cc2ccccc2O)CC1,-2.9,10.7,-2.5,-2.9,-2.7,x,x,x,x
O=C1N=C(c2ccccc2)C(c2ccccc2)N1 (stereo not given),3.8,17.8,2.6,-2.5,15.3*,-2.3,-4.8,-5.5,50.6*
COc1ccc(-c2nnc3sc(-c4ccccn4)nn23)cc1,x,19.3,x,x,x,x,x,x,x
CCOC(=O)c1cnc2ccc(OC)cc2c1Nc1ccc(N2CCN(C)CC2)cc1,43.9*,0.0,-38.7,-1.6,76.4*,-2.0,0.7,-6.9,84.7*
CCOc1ccc(S(=O)(=O)NCc2ccccn2)cc1NC(=O)c1ccccc1F,-20.7,5.7,-4.4,-4.2,-1.4,x,x,x,x
CCOC(=O)c1cc(-c2ccncc2)nc2c1c(C)nn2-c1ccccn1,-26.5,x,-1.6,-2.4,42.4*,-2.8,-11.4,-6.7,57.6*
CCOC(=O)c1ccc2ncc(C(=O)OCC)c(NCCCN3CCOCC3)c2c1,18.6,8.2,11.9,-3.9,26.4*,-2.9,0.3,-6.0,53.2*
CC(=O)Nc1ccc(Nc2cc(N(C)C)c3nonc3c2[N+](=O)[O-])cc1,1.0,7.9,-8.5,-2.8,29.5*,-3.2,-3.2,-5.8,36.2*
CCc1ccc(/C=C2/C(=O)NC(=O)N2C(C)=O)cc1,-7.0,14.0,18.2,-3.0,-2.9,x,x,x,x
O=C(OCc1ccccc1)C1=[N+]([O-])OC(C(=O)OCc2ccccc2)C1c1c[nH]c2ccccc12 (stereo not given),-9.5,-13.8,9.6,-1.2,13.1*,-1.5,-6.8,-0.3,3.6
COc1ccc(C2=Nn3c(nnc3-c3ccncc3)SC2)cc1,-13.6,4.0,0.7,-1.2,21.1*,-2.9,3.8,-6.0,41.7*
CCCOc1ccccc1C(=O)N(Cc1cccc(Br)c1)C1CCS(=O)(=O)C1 (stereo not given),-51.7,-0.6,-1.6,-2.4,-2.4,x,x,x,x
Cc1cccc(NC(=O)C2CCN(C(=O)N3CCOc4ccccc43)CC2)c1C,-38.9,4.5,-1.0,-7.5,-5.5,x,x,x,x
c1cn(-c2ccc(-c3ccnc4ncnn34)cc2)cn1,-1.0,10.0,-7.5,-0.8,45.1*,-2.5,2.2,-4.3,63.0*
CCCCN(CC)CCCNC(=O)c1cc2c(=O)n(CC)c3ccccc3c2s1,8.9,3.8,-58.0,-1.6,12.3*,-2.4,-0.9,-5.6,21.7*
SMILES,FID counter,UBC9 SUMO inh,NS3 helicase inh,IMP-1 inh-1,VIM-2 inhibitor,IMP-1 inh-2,VIM-2 FRET inh,TEM-1 counter,VIM-2 inh conf
COc1ccc(N2CCc3c(C)nc4c(OC)cc(OC)cc4c32)cc1,10.2,17.1,-20.6,-2.2,14.6*,-5.3,-23.3,-6.0,22.0*
CN(C)CCN(C(=O)C1=COCCO1)c1nc2ccc(F)cc2s1,7.9,13.3,-5.0,-2.6,0.5,x,x,x,x
Cc1nnc2c(SC(C)C)nc3ccccc3n12,-15.8,12.7,-3.8,-3.9,13.5*,-2.3,0.1,-5.3,22.3*
COc1ccccc1N1CCN(Cc2cc(Br)c(O)c3ncccc23)CC1,-9.4,-0.5,19.0,-4.5,23.9*,-3.2,1.8,-6.2,7.0
Cc1ccc(NC(=O)CCc2nnc3ccc(N4CCC5(CC4)OCCO5)nn23)cc1F,-48.5,6.8,-0.2,0.3,-5.1,x,x,x,x
Cc1ncoc1C(=O)N1CCCC(N2CCN(c3cccc(C(F)(F)F)c3)CC2)C1 (stereo not given),-40.9,7.6,-1.3,-3.9,-2.0,x,x,x,x
CN1CCN(c2nnc(-c3ccc(F)cc3)c3ccccc23)CC1,-5.0,7.4,-24.4,-1.3,31.5*,-1.2,5.5,-3.4,42.5*
CCCCN(CC)CCCNC(=O)C1CCN(c2ncnc3c2sc2cccc(F)c23)CC1,18.7,21.1,-7.4,0.8,29.9*,0.3,3.8,-5.7,37.8*
Cc1c(C)n(Cc2ccccc2)c2ncnc(NN)c12,-20.5,19.2,-25.6,-0.3,2.5,x,x,x,x
O=C(NCCCn1ccnc1)c1nn2c(C(F)(F)F)cc(-c3ccccc3)nc2c1Cl,2.7,15.3,-6.7,-3.4,27.1*,-2.7,-12.1,-4.4,52.5*
COc1ccc2c(c1)c1ncn(CCN3CCNCC3)c(=O)c1n2C,10.4,21.8,5.3,-1.0,14.1*,-0.8,0.4,-7.8,31.3*
Cc1ccc(-c2nc3ccccc3c(=O)n2NC(=S)N(C)C)cc1,1.7,2.6,-6.3,-1.9,-2.5,x,x,x,x
C/C(=N\Nc1ccc(C(=O)O)cc1)c1ccc(S(=O)(=O)NCc2ccco2)cc1,-25.8,12.5,6.7,-1.9,-2.4,x,x,x,x
O=C(Nc1ccccc1C(F)(F)F)N1CCN(c2ccc3nnc(-c4ccc(F)cc4)n3n2)CC1,20.4,5.5,-4.1,-1.5,12.4*,-2.9,-1.6,-7.6,6.4
COc1c(O)cc2oc(-c3ccc(O)cc3)cc(=O)c2c1O,x,0.5,x,x,x,x,x,x,x
